Test results: ChEMBL document CHEMBL1131582, “New substituted 1,4-benzoxazine derivatives with potential intracellular calcium activity” (J Med Chem, 1998)

Experiments:
Assay type in all cases: functional
Oryctolagus cuniculus [1] = organism: Oryctolagus cuniculus; assay: Inhibition of contraction induced by caffeine on rabbit renal artery; design: concentration or dose not given beside the values
Outline: (§1)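 Male New Zealand White rabbit left renal artery rings (2.5–3 mm) in Krebs' solution at 37 °C, gassed 95% O2/5% CO2, 3 g preload, 90 min equilibration, isometric tension. Three matched control contractions to caffeine 10 mM, then caffeine contractions repeated at 20 min with each rising test concentration until maximal inhibition. IC50 by linear regression; five to nine preparations.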

Oryctolagus cuniculus [2] = organism: Oryctolagus cuniculus; assay: Concentration which inhibits 50% of contraction induced by caffeine on rabbit renal artery; outline: as §1
Oryctolagus cuniculus [3] = organism: Oryctolagus cuniculus; assay: Concentration which inhibits 50% of contraction induced by potassium on rabbit renal artery
Outline: (§2)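 Endothelium-denuded arterial rings, with denudation confirmed by no acetylcholine (1 μM) relaxation of tissue precontracted with phenylephrine 0.1 μM. After reproducible 40 mM K+ responses, sustained tonic contraction to K+ 40 mM or phenylephrine 5 μM. Test compound added cumulatively until maximal relaxation.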

Oryctolagus cuniculus [4] = organism: Oryctolagus cuniculus; assay: Inhibitory selectivity for Phenylephrine (PE) and Potassium (K+) induced contraction on rabbit renal artery
Oryctolagus cuniculus [5] = organism: Oryctolagus cuniculus; assay: Concentration which inhibits 50% of contraction induced by phenylephrine on rabbit renal artery; outline: as §2
Oryctolagus cuniculus [6] = organism: Oryctolagus cuniculus; assay: Inhibition of contraction induced by phenylephrine on rabbit renal artery; outline: as §2
Oryctolagus cuniculus [7] = organism: Oryctolagus cuniculus; assay: Inhibition of contraction induced by potassium on rabbit renal artery; outline: as §2
Oryctolagus cuniculus [8] = organism: Oryctolagus cuniculus; assay: 50% inhibition of contraction induced by potassium on rabbit renal artery; outline: as §2

With `COc1ccc(CCNCC2CNc3ccccc3O2)cc1OC` (stereo unspecified) the Inhibition (Oryctolagus cuniculus [1]) was 26% and the IC50 (Oryctolagus cuniculus [2]) was over 30 µM.

`COc1ccc(CCNCCCCC2CN(Cc3ccccc3)c3ccccc3O2)cc1OC` (stereo unspecified) showed an IC50 (Oryctolagus cuniculus [3]) of 8.6 µM, an IC50 ratio (Oryctolagus cuniculus [4]) of 5 and an IC50 (Oryctolagus cuniculus [5]) of 43.1 µM. The IC50 (Oryctolagus cuniculus [2]) was 13.9 µM.

`Fc1ccc(N2CCN(CCCC3CN(Cc4ccccc4)c4ccccc4O3)CC2)cc1` (stereo unspecified) showed an IC50 (Oryctolagus cuniculus [3]) of 76.5 µM, an IC50 ratio (Oryctolagus cuniculus [4]) of 0.06 and an Inhibition (Oryctolagus cuniculus [1]) of 0%. It also gave an IC50 (Oryctolagus cuniculus [2]) of over 30 µM.

`COc1ccc(CCNCCCC2CN(Cc3ccccc3)c3ccccc3O2)cc1OC` (stereo unspecified) was tested, and the IC50 (Oryctolagus cuniculus [3]) was 10.2 µM, the IC50 ratio (Oryctolagus cuniculus [4]) was 2.1 and the IC50 (Oryctolagus cuniculus [5]) was 21.6 µM. The IC50 (Oryctolagus cuniculus [2]) was 11.8 µM.

For `O=C(c1ccccc1)N1CC(CCCN2CCN(c3ccc(F)cc3)CC2)Oc2ccccc21` (stereo unspecified), the IC50 (Oryctolagus cuniculus [3]) was 19 µM, the IC50 ratio (Oryctolagus cuniculus [4]) was 0.15 and the IC50 (Oryctolagus cuniculus [5]) was 2.8 µM. The Inhibition (Oryctolagus cuniculus [1]) was 8% and the IC50 (Oryctolagus cuniculus [2]) was over 30 µM.

With `COc1ccc(CCNCCC2CN(S(=O)(=O)c3cccc4ccccc34)c3ccccc3O2)cc1OC` (stereo unspecified) the IC50 (Oryctolagus cuniculus [3]) was 8.3 µM, the IC50 ratio (Oryctolagus cuniculus [4]) was 10.1 and the IC50 (Oryctolagus cuniculus [5]) was 83.7 µM. It also gave an Inhibition (Oryctolagus cuniculus [1]) of 46% and an IC50 (Oryctolagus cuniculus [2]) of over 30 µM.

`COc1ccc(CCNCCC2CN(C)c3ccccc3O2)cc1OC` (stereo unspecified) was tested, and the IC50 (Oryctolagus cuniculus [3]) was 44.7 µM, the IC50 ratio (Oryctolagus cuniculus [4]) was 0.26 and the IC50 (Oryctolagus cuniculus [5]) was 11.8 µM. For the same compound, the IC50 (Oryctolagus cuniculus [2]) was 21.8 µM.

Compound `Fc1ccc(C(OCCNCCCC2CN(Cc3ccccc3)c3ccccc3O2)c2ccc(F)cc2)cc1` (stereo unspecified) has an IC50 (Oryctolagus cuniculus [3]) of over 100 µM, an IC50 (Oryctolagus cuniculus [5]) of over 100 µM and an Inhibition (Oryctolagus cuniculus [6]) of 12%. It also gave an Inhibition (Oryctolagus cuniculus [1]) of 5%, an IC50 (Oryctolagus cuniculus [2]) of over 30 µM and an Inhibition (Oryctolagus cuniculus [7]) of 26%.

Compound `COc1ccc(CCNCCC2CN(S(=O)(=O)c3cccc4cnccc34)c3ccccc3O2)cc1OC` (stereo unspecified) has an IC50 (Oryctolagus cuniculus [3]) of 7.3 µM, an IC50 ratio (Oryctolagus cuniculus [4]) of 1.8 and an IC50 (Oryctolagus cuniculus [5]) of 13.3 µM. For the same compound, the Inhibition (Oryctolagus cuniculus [1]) was 23% and the IC50 (Oryctolagus cuniculus [2]) was over 30 µM.

Compound `COc1ccc(CCN(C)CCCC2Oc3cc4c(cc3NC2=O)OCCO4)cc1OC` (stereo unspecified) has an IC50 (Oryctolagus cuniculus [3]) of 2.2 µM, an IC50 ratio (Oryctolagus cuniculus [4]) of 7.3 and an IC50 (Oryctolagus cuniculus [5]) of 14.6 µM. The Inhibition (Oryctolagus cuniculus [1]) was 0% and the IC50 (Oryctolagus cuniculus [2]) was over 30 µM.

With `COc1ccc(CCNCC2CN(C)c3ccccc3O2)cc1OC` (stereo unspecified) the IC50 (Oryctolagus cuniculus [3]) was 57.4 µM, the IC50 ratio (Oryctolagus cuniculus [4]) was 0.36 and the IC50 (Oryctolagus cuniculus [5]) was 20.9 µM. The Inhibition (Oryctolagus cuniculus [1]) was 46% and the IC50 (Oryctolagus cuniculus [2]) was over 30 µM.

In the case of `COc1ccc(CCN(CCCC2Oc3cc4c(cc3NC2=O)OCCO4)Cc2ccccc2)cc1OC` (stereo unspecified), the IC50 (Oryctolagus cuniculus [3]) is reported as at least 100 µM, the IC50 ratio (Oryctolagus cuniculus [4]) is reported as “>=1” and the IC50 (Oryctolagus cuniculus [5]) is reported as 100 µM. The Inhibition (Oryctolagus cuniculus [6]) was 47%, the Inhibition (Oryctolagus cuniculus [1]) was 0% and the IC50 (Oryctolagus cuniculus [2]) was over 30 µM. For the same compound, the Inhibition (Oryctolagus cuniculus [7]) was 41%.

`Fc1ccc(N2CCN(CC3CN(Cc4ccccc4)c4ccccc4O3)CC2)cc1` (stereo unspecified) showed an IC50 (Oryctolagus cuniculus [3]) of 52.4 µM, an IC50 ratio (Oryctolagus cuniculus [4]) of 0.21 and an IC50 (Oryctolagus cuniculus [5]) of 10.9 µM. For the same compound, the Inhibition (Oryctolagus cuniculus [1]) was 2% and the IC50 (Oryctolagus cuniculus [2]) was over 30 µM.

With `COc1ccc(CCNCCC2CNc3ccccc3O2)cc1OC` (stereo unspecified) the IC50 (Oryctolagus cuniculus [3]) was over 100 µM, the Inhibition (Oryctolagus cuniculus [8]) was 25% and the IC50 (Oryctolagus cuniculus [5]) was 42 µM. It also gave an Inhibition (Oryctolagus cuniculus [1]) of 26% and an IC50 (Oryctolagus cuniculus [2]) of over 30 µM.
